Laboratory results published in ChEMBL document CHEMBL2311431, “Synthesis and biological evaluation of some 5-arylidene-2-(1,3-thiazol-2-ylimino)-1,3-thiazolidin-4-ones as dual anti-inflammatory/antimicrobial agents” (Bioorg Med Chem, 2013).
Values after ≈ are worked out from the molar mass of the structure shown.

Assays:
Glycine max = test: (§1) Inhibition of soybean lipoxygenase assessed as inhibition of sodium linolate conversion to 13-hydroperoxylinoleic acid after 4 mins by spectrophotometry
[1] = as §1; parameters: species or system Glycine max; settings: read-out: IC50
Bacillus cereus [2] = test: Bactericidal activity against Bacillus cereus clinical isolate after 72 hrs by serial subcultivation method; assay type: functional
Micrococcus flavus [3] = test: Antibacterial activity against Micrococcus flavus ATCC 10240 after 24 hr by microdilution test; assay type: functional; settings: ATCC 10240, 24 h
Procedure, shortened: (§2)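 Broth microdilution in LB medium, about 1.0×10^4 cfu per well; compounds from 1 mg/ml stocks in 5% DMSO. Incubated 24 h. MIC is the lowest concentration with no visible growth under a binocular microscope. Run in duplicate, repeated three times.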

Mus musculus [4] = test: Acute toxicity in AKR mouse up to 0.5 mmol/kg, ip; assay type: organism-based; settings: in vivo
Escherichia coli [5] = test: Bactericidal activity against Escherichia coli ATCC 35210 after 72 hrs by serial subcultivation method; assay type: functional; settings: ATCC 35210, 72 h
Micrococcus flavus [6] = test: Bactericidal activity against Micrococcus flavus ATCC 10240 after 72 hrs by serial subcultivation method; assay type: functional; settings: ATCC 10240, 72 h
Pseudomonas aeruginosa [7] = test: Bactericidal activity against Pseudomonas aeruginosa ATCC 27853 after 72 hrs by serial subcultivation method; assay type: functional; settings: ATCC 27853, 72 h
Trichoderma viride [8] = test: Fungicidal activity against Trichoderma viride IAM 5061 after 72 hrs by serial subcultivation method; assay type: functional; settings: IAM 5061, 72 h
Listeria monocytogenes [9] = test: Bactericidal activity against Listeria monocytogenes NCTC 7973 after 72 hrs by serial subcultivation method; assay type: functional; settings: NCTC 7973, 72 h
Staphylococcus aureus [10] = test: Antibacterial activity against Staphylococcus aureus ATCC 6538 after 24 hr by microdilution test; assay type: functional; settings: ATCC 6538, 24 h; procedure, shortened: as §2
Trichoderma viride [11] = test: Antifungal activity against Trichoderma viride IAM 5061 after 72 hrs by serial dilution technique; assay type: functional; settings: IAM 5061, 72 h
Procedure, shortened: (§3)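 Serial dilution in malt broth; compounds from 1 mg/ml stocks in 5% DMSO; 72 h at 28 °C. MIC is the lowest concentration with no visible growth under a binocular microscope. Run in duplicate, repeated three times.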

Pseudomonas aeruginosa [12] = test: Antibacterial activity against Pseudomonas aeruginosa ATCC 27853 after 24 hr by microdilution test; assay type: functional; settings: ATCC 27853, 24 h; procedure, shortened: as §2
Listeria monocytogenes [13] = test: Antibacterial activity against Listeria monocytogenes NCTC 7973 after 24 hr by microdilution test; assay type: functional; settings: NCTC 7973, 24 h; procedure, shortened: as §2
Penicillium ochrochloron [14] = test: Antifungal activity against Penicillium ochrochloron ATCC 9112 after 72 hrs by serial dilution technique; assay type: functional; settings: ATCC 9112, 72 h; procedure, shortened: as §3
Bacillus cereus [15] = test: Antibacterial activity against Bacillus cereus clinical isolate after 24 hr by microdilution test; assay type: functional; procedure, shortened: as §2
Aspergillus fumigatus [16] = test: Fungicidal activity against Aspergillus fumigatus after 72 hrs by serial subcultivation method; assay type: functional
[17] = biological target: T1, Prostaglandin G/H synthase 1 (Ovis aries, UniProt P05979); test: (§4) Inhibition of ovine COX1 assessed as inhibition of PGF2a production by enzyme immunoassay
T1 sequence (P05979 whole entry): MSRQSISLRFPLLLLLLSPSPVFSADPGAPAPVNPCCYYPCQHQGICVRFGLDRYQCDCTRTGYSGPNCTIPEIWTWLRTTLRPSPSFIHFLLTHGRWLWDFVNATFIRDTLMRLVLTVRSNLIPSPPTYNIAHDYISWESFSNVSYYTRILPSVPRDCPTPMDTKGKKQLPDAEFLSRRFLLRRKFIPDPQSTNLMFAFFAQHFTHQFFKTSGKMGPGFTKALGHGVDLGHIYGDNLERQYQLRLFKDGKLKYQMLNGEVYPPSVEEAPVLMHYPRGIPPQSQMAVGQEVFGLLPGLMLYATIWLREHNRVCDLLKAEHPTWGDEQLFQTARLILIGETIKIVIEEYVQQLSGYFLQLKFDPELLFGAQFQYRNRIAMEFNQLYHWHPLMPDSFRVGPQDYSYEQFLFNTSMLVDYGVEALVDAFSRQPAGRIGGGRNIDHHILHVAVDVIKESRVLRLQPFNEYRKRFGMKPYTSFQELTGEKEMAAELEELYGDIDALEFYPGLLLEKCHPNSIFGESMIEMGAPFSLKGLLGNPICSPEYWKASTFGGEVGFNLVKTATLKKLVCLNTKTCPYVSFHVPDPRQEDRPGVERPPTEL
Procedure, shortened: (§5)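 Ovine COX-1 from a commercial screening kit, tested with 0.1 µM arachidonic acid, which is below the saturating level. COX-derived PGH2 is reduced by SnCl2 to PGF2a, quantified by enzyme immunoassay with a broad prostaglandin antibody. At least triplicate.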

[18] = biological target: T2, Prostaglandin G/H synthase 1 (Ovis aries) (UniProt P05979); test: as §4; parameters: concentration or dose not given beside the values; settings: concentration not given here; procedure, shortened: as §5
T2 sequence (whole entry): T1 sequence (P05979 whole entry)

Aspergillus flavus [19] = test: Antifungal activity against Aspergillus flavus ATCC 9643 after 72 hrs by serial dilution technique; assay type: functional; settings: ATCC 9643, 72 h; procedure, shortened: as §3
Staphylococcus aureus [20] = test: Bactericidal activity against Staphylococcus aureus ATCC 6538 after 72 hrs by serial subcultivation method; assay type: functional; settings: ATCC 6538, 72 h
Talaromyces funiculosus [21] = test: Antifungal activity against Penicillium funiculosum ATCC 36839 after 72 hrs by serial dilution technique; assay type: functional; settings: ATCC 36839, 72 h; procedure, shortened: as §3
Escherichia coli [22] = test: Antibacterial activity against Escherichia coli ATCC 35210 after 24 hr by microdilution test; assay type: functional; settings: ATCC 35210, 24 h; procedure, shortened: as §2
Aspergillus flavus [23] = test: Fungicidal activity against Aspergillus flavus ATCC 9643 after 72 hrs by serial subcultivation method; assay type: functional; settings: ATCC 9643, 72 h
Talaromyces funiculosus [24] = test: Fungicidal activity against Penicillium funiculosum ATCC 36839 after 72 hrs by serial subcultivation method; assay type: functional; settings: ATCC 36839, 72 h
Aspergillus niger [25] = test: Antifungal activity against Aspergillus niger ATCC 6275 after 72 hrs by serial dilution technique; assay type: functional; settings: ATCC 6275, 72 h; procedure, shortened: as §3
Aspergillus niger [26] = test: Fungicidal activity against Aspergillus niger ATCC 6275 after 72 hrs by serial subcultivation method; assay type: functional; settings: ATCC 6275, 72 h
Penicillium ochrochloron [27] = test: Fungicidal activity against Penicillium ochrochloron ATCC 9112 after 72 hrs by serial subcultivation method; assay type: functional; settings: ATCC 9112, 72 h
Mus musculus [28] = test: Antiinflammatory activity in AKR mouse assessed as inhibition of carrageenan-induced paw edema at 0.01 mmol/kg, ip measured after 3.5 hrs of carrageenan-challenge; assay type: functional
Procedure, shortened: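 AKR mice of both sexes (pregnant females excluded), 6-10 per group, fasted during the experiment. Edema induced by intradermal 0.05 mL of 2% carrageenin into the right hind paw. Compound given at 0.01 mmol/kg ip, suspended in water with Tween-80, at the same time as carrageenin.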

Aspergillus fumigatus [29] = test: Antifungal activity against Aspergillus fumigatus after 72 hrs by serial dilution technique; assay type: functional; procedure, shortened: as §3

SMILES	inhibition (Glycine max)	IC50 [1]	MBC (Bacillus cereus [2])	MIC (Micrococcus flavus [3])	Activity (Mus musculus [4])	MBC (Escherichia coli [5])	MBC (Micrococcus flavus [6])	MBC (Pseudomonas aeruginosa [7])	MFC (Trichoderma viride [8])	MBC (Listeria monocytogenes [9])	MIC (Staphylococcus aureus [10])	MIC (Trichoderma viride [11])	MIC (Pseudomonas aeruginosa [12])	MIC (Listeria monocytogenes [13])	MIC (Penicillium ochrochloron [14])	MIC (Bacillus cereus [15])	MFC (Aspergillus fumigatus [16])	inhibition [18]	MIC (Aspergillus flavus [19])	MBC (Staphylococcus aureus [20])	further results
O=C1N/C(=N\c2nccs2)S/C1=C\c1c(Cl)cccc1Cl	43%	137 µM	28.1 µM (≈ 10 µg/mL)	56.2 µM (≈ 20 µg/mL)	Non-toxic	56.2 µM (≈ 20 µg/mL)	84.2 µM (≈ 30 µg/mL)	28.1 µM (≈ 10 µg/mL)	28.1 µM (≈ 10 µg/mL)	84.2 µM (≈ 30 µg/mL)	28.1 µM (≈ 10 µg/mL)	21.1 µM (≈ 7.52 µg/mL)	21.1 µM (≈ 7.52 µg/mL)	56.2 µM (≈ 20 µg/mL)	28.1 µM (≈ 10 µg/mL)	21.1 µM (≈ 7.52 µg/mL)	70.2 µM (≈ 25 µg/mL)	100%	56.2 µM (≈ 20 µg/mL)	56.2 µM (≈ 20 µg/mL)	IC50 [17]: 78 µM; MIC (Talaromyces funiculosus [21]): 28.1 µM (≈ 10 µg/mL); MIC (Escherichia coli [22]): 28.1 µM (≈ 10 µg/mL); MFC (Aspergillus flavus [23]): 70.2 µM (≈ 25 µg/mL); MFC (Talaromyces funiculosus [24]): 70.2 µM (≈ 25 µg/mL); MIC (Aspergillus niger [25]): 56.2 µM (≈ 20 µg/mL); MFC (Aspergillus niger [26]): 70.2 µM (≈ 25 µg/mL); MFC (Penicillium ochrochloron [27]): 56.2 µM (≈ 20 µg/mL); inhibition in vivo at 10 µmol/kg (Mus musculus [28]): 58.5%; MIC (Aspergillus fumigatus [29]): 56.2 µM (≈ 20 µg/mL)
O=C1N/C(=N\c2nccs2)S/C1=C\c1cccc(Br)c1	34%	> 150 µM	29.2 µM (≈ 10.7 µg/mL)	18.3 µM (≈ 6.7 µg/mL)	Non-toxic	25.6 µM (≈ 9.38 µg/mL)	25.6 µM (≈ 9.38 µg/mL)	25.6 µM (≈ 9.38 µg/mL)	22 µM (≈ 8.06 µg/mL)	18.3 µM (≈ 6.7 µg/mL)	7.3 µM (≈ 2.67 µg/mL)	18 µM (≈ 6.59 µg/mL)	14.6 µM (≈ 5.35 µg/mL)	14.4 µM (≈ 5.27 µg/mL)	18 µM (≈ 6.59 µg/mL)	25.6 µM (≈ 9.38 µg/mL)	25.6 µM (≈ 9.38 µg/mL)	2%	22 µM (≈ 8.06 µg/mL)	14.4 µM (≈ 5.27 µg/mL)	MIC (Talaromyces funiculosus [21]): 18 µM (≈ 6.59 µg/mL); MIC (Escherichia coli [22]): 14.6 µM (≈ 5.35 µg/mL); MFC (Aspergillus flavus [23]): 25.6 µM (≈ 9.38 µg/mL); MFC (Talaromyces funiculosus [24]): 22 µM (≈ 8.06 µg/mL); MIC (Aspergillus niger [25]): 18 µM (≈ 6.59 µg/mL); MFC (Aspergillus niger [26]): 25.6 µM (≈ 9.38 µg/mL); MFC (Penicillium ochrochloron [27]): 22 µM (≈ 8.06 µg/mL); inhibition in vivo at 10 µmol/kg (Mus musculus [28]): 42.7%; MIC (Aspergillus fumigatus [29]): 18 µM (≈ 6.59 µg/mL)
Cc1ccc(/C=C2\S/C(=N/c3nccs3)NC2=O)cc1	67%	92 µM	33 µM (≈ 9.95 µg/mL)	66 µM (≈ 19.9 µg/mL)	Non-toxic	66 µM (≈ 19.9 µg/mL)	98.9 µM (≈ 29.8 µg/mL)	24.7 µM (≈ 7.44 µg/mL)	49.4 µM (≈ 14.9 µg/mL)	82.4 µM (≈ 24.8 µg/mL)	24.7 µM (≈ 7.44 µg/mL)	33 µM (≈ 9.95 µg/mL)	16.5 µM (≈ 4.97 µg/mL)	66 µM (≈ 19.9 µg/mL)	33 µM (≈ 9.95 µg/mL)	16.5 µM (≈ 4.97 µg/mL)	66 µM (≈ 19.9 µg/mL)	99%	49.4 µM (≈ 14.9 µg/mL)	33 µM (≈ 9.95 µg/mL)	IC50 [17]: 51 µM; MIC (Talaromyces funiculosus [21]): 49.4 µM (≈ 14.9 µg/mL); MIC (Escherichia coli [22]): 33 µM (≈ 9.95 µg/mL); MFC (Aspergillus flavus [23]): 66 µM (≈ 19.9 µg/mL); MFC (Talaromyces funiculosus [24]): 66 µM (≈ 19.9 µg/mL); MIC (Aspergillus niger [25]): 49.4 µM (≈ 14.9 µg/mL); MFC (Aspergillus niger [26]): 66 µM (≈ 19.9 µg/mL); MFC (Penicillium ochrochloron [27]): 66 µM (≈ 19.9 µg/mL); inhibition in vivo at 10 µmol/kg (Mus musculus [28]): 47%; MIC (Aspergillus fumigatus [29]): 49.4 µM (≈ 14.9 µg/mL)
O=C1N/C(=N\c2nccs2)S/C1=C\c1ccc(F)cc1	35%	> 150 µM	32.7 µM (≈ 9.99 µg/mL)	65.4 µM (≈ 20 µg/mL)	Non-toxic	65.4 µM (≈ 20 µg/mL)	81.9 µM (≈ 25 µg/mL)	65.4 µM (≈ 20 µg/mL)	65.4 µM (≈ 20 µg/mL)	98.2 µM (≈ 30 µg/mL)	32.7 µM (≈ 9.99 µg/mL)	32.7 µM (≈ 9.99 µg/mL)	32.7 µM (≈ 9.99 µg/mL)	81.9 µM (≈ 25 µg/mL)	32.7 µM (≈ 9.99 µg/mL)	24.6 µM (≈ 7.51 µg/mL)	65.4 µM (≈ 20 µg/mL)	44%	65.4 µM (≈ 20 µg/mL)	65.4 µM (≈ 20 µg/mL)	MIC (Talaromyces funiculosus [21]): 32.7 µM (≈ 9.99 µg/mL); MIC (Escherichia coli [22]): 32.7 µM (≈ 9.99 µg/mL); MFC (Aspergillus flavus [23]): 81.9 µM (≈ 25 µg/mL); MFC (Talaromyces funiculosus [24]): 65.4 µM (≈ 20 µg/mL); MIC (Aspergillus niger [25]): 32.7 µM (≈ 9.99 µg/mL); MFC (Aspergillus niger [26]): 65.4 µM (≈ 20 µg/mL); MFC (Penicillium ochrochloron [27]): 65.4 µM (≈ 20 µg/mL); inhibition in vivo at 10 µmol/kg (Mus musculus [28]): 65.6%; MIC (Aspergillus fumigatus [29]): 49.1 µM (≈ 15 µg/mL)
